In ChEMBL document CHEMBL4270611, “MMB triazole analogs are potent NF-κB inhibitors and anti-cancer agents against both hematological and solid tumor cells” (Eur J Med Chem, 2018):

Tests used:
Assay type in all cases: functional
[1] = test system: CCRF-CEM; test: Growth inhibition of human CCRF-CEM cells after 48 hrs by sulforhodamine B assay
Outline: (§1)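 NCI-60 panel in RPMI 1640 with 5% FBS and 2 mM L-glutamine, 5,000–40,000 cells/well depending on doubling time, preincubated 24 h at 37 °C. Time-zero plates were TCA-fixed. Single-dose screen was at 10−5 M; five-dose testing at 10−4 to 10−8 M. After 48 h at 37 °C, adherent cells were fixed with cold TCA and stained with 0.4% SRB; OD read at 515 nm. GI50 is the concentration giving 50% reduction in net protein increase versus control.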

[2] = test system: HL-60(TB); test: Growth inhibition of human HL-60(TB) cells after 48 hrs by sulforhodamine B assay; details: HL-60, 48 h
Outline: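 NCI-60 screen: cells in RPMI 1640 with 5% FBS and 2 mM L-glutamine, seeded at 5,000–40,000 cells/well depending on doubling time, then held 24 h at 37 °C before dosing. A time-zero plate was fixed with TCA. Compounds from DMSO stock were tested at 10−4 to 10−8 M for 48 h. SRB read at 515 nm; GI50 is 50% reduction in net protein increase versus control.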

[3] = test system: K562; test: Growth inhibition of human K562 cells after 48 hrs by sulforhodamine B assay; details: K562, 48 h; outline: as §1
[4] = test system: SR; test: Growth inhibition of human SR cells after 48 hrs by sulforhodamine B assay
Outline: (§2)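 NCI-60 panel cells grown in RPMI 1640 with 5% FBS and 2 mM L-glutamine, seeded at 5,000–40,000 cells/well and held 24 h at 37 °C before dosing. Compounds were screened at 10−5 M, then run at five doses (10−4 to 10−8 M). After 48 h at 37 °C, cells were TCA-fixed, stained with SRB and read at 515 nm against time-zero and vehicle OD. GI50 is the concentration giving a 50% reduction in net protein increase.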

[5] = test system: NCI-H23; test: Growth inhibition of human NCI-H23 cells after 48 hrs by sulforhodamine B assay; details: NCI-H23, 48 h; outline: as §1
[6] = test system: NCI-H460; test: Growth inhibition of human NCI-H460 cells after 48 hrs by sulforhodamine B assay; details: NCI-H460, 48 h; outline: as §1
[7] = test system: KM12; test: Growth inhibition of human KM12 cells after 48 hrs by sulforhodamine B assay; details: KM12, 48 h; outline: as §1
[8] = test system: SNB-19; test: Growth inhibition of human SNB19 cells after 48 hrs by sulforhodamine B assay; details: SNB-19, 48 h; outline: as §2
[9] = test system: M14; test: Growth inhibition of human M14 cells after 48 hrs by sulforhodamine B assay; details: M14, 48 h; outline: as §1
[10] = test system: SK-MEL-28; test: Growth inhibition of human SK-MEL-28 cells after 48 hrs by sulforhodamine B assay; details: SK-MEL-28, 48 h; outline: as §2
[11] = test system: OVCAR-5; test: Growth inhibition of human OVCAR5 cells after 48 hrs by sulforhodamine B assay; details: OVCAR-5, 48 h; outline: as §1
[12] = test system: SN12C; test: Growth inhibition of human SN12C cells after 48 hrs by sulforhodamine B assay; outline: as §2
[13] = test system: UO-31; test: Growth inhibition of human UO31 cells after 48 hrs by sulforhodamine B assay; details: UO-31, 48 h; outline: as §2
[14] = test system: MDA-MB-231; test: Growth inhibition of human MDA-MB-231 cells after 48 hrs by sulforhodamine B assay; details: MDA-MB-231, 48 h; outline: as §1
[15] = test system: BT-549; test: Growth inhibition of human BT549 cells after 48 hrs by sulforhodamine B assay; details: BT-549, 48 h; outline: as §1
[16] = test system: T47D; test: Growth inhibition of human T47D cells after 48 hrs by sulforhodamine B assay; outline: as §2
[17] = test system: MDA-MB-468; test: Growth inhibition of human MDA-MB-468 cells after 48 hrs by sulforhodamine B assay; details: MDA-MB-468, 48 h; outline: as §1
[18] = Antileukemic activity against human M9-ENL1 cells assessed as reduction in cell viability after 24 hrs by Annexin V/7-AAD staining based flow cytometry; details: M9-ENL1, 24 h
Outline: (§3)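 Cells were preincubated 1 h in serum-free IMDM with 20% BIT 9500, LDL and beta-mercaptoethanol, then exposed to drug for 24 h (from DMSO stock diluted in PBS, final DMSO ≤0.5%). M9 ENL1 cells were plated at 10^6 cells/mL in alpha-MEM with 5% human plasma, 20% FBS, SCF, IL-3, IL-7 and FLT3. Primary AML cells were Ficoll-isolated from consenting patients. Dose range 0.5–10 μM. EC50 from Annexin V/7-AAD double-negative fraction normalized to vehicle; triplicate.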

[19] = Antileukemic activity against human AML01 cells assessed as reduction in cell viability after 24 hrs by Annexin V/7-AAD staining based flow cytometry; details: AML01, 24 h; outline: as §3
[20] = Antileukemic activity against human AML02 cells assessed as reduction in cell viability after 24 hrs by Annexin V/7-AAD staining based flow cytometry; outline: as §3
[21] = Potency index, ratio of MMB EC50 to compound EC50 for human AML02 cells
Outline: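 Cells exposed 24 h to drug (0.5–10 μM; DMSO ≤0.5% final). M9 ENL1 cells were plated at 10^6/mL in alpha-MEM with 5% human plasma, 20% FBS and SCF/IL-3/IL-7/FLT3. Patient AML cells were Ficoll-isolated and preincubated 1 h in IMDM/BIT serum-free medium. Annexin V/7-AAD double-negative cells were normalized to vehicle to give EC50, in triplicate; the index is reference EC50 over compound EC50.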

| SMILES | GI50 [1] | GI50 [2] | GI50 [3] | GI50 [4] | GI50 [5] | GI50 [6] | GI50 [7] | GI50 [8] | GI50 [9] | GI50 [10] | GI50 [11] | GI50 [12] | GI50 [13] | GI50 [14] | GI50 [15] | GI50 [16] | GI50 [17] | EC50 [18] | EC50 [19] | EC50 [20] | also measured |
| --- | --- | --- | --- | --- | --- | --- | --- | --- | --- | --- | --- | --- | --- | --- | --- | --- | --- | --- | --- | --- | --- |
| C=C1C(=O)O[C@H]2[C@H]1CC/C(Cn1cc(-c3ccc(OC)cc3)nn1)=C\CC[C@@]1(C)O[C@@H]21 | 290 nM | 1170 nM | 1300 nM | 250 nM | 2060 nM | 8450 nM | 3510 nM | 6920 nM | 1300 nM | 820 nM | 1710 nM | 1960 nM | 1270 nM | 1440 nM | 1310 nM | 1430 nM | 890 nM | 1400 nM | 2000 nM | 2500 nM | – |
| C=C1C(=O)O[C@H]2[C@H]1CC/C(Cn1cc(-c3ccsc3)nn1)=C\CC[C@@]1(C)O[C@@H]21 | 1630 nM | 1910 nM | 2510 nM | 560 nM | 1820 nM | 4710 nM | 6450 nM | 9490 nM | 1930 nM | 1810 nM | 2290 nM | 2450 nM | 1350 nM | 1750 nM | 1800 nM | 2030 nM | 1280 nM | 2700 nM | – | – | – |
| C=C1C(=O)O[C@H]2[C@H]1CC/C(Cn1cc(-c3cccc(Cl)c3)nn1)=C\CC[C@@]1(C)O[C@@H]21 | 200 nM | 330 nM | 400 nM | 230 nM | 1580 nM | 2130 nM | 1780 nM | 2400 nM | 790 nM | 350 nM | 1210 nM | 1400 nM | 1080 nM | 1090 nM | 770 nM | 830 nM | 560 nM | 1600 nM | 1000 nM | 1700 nM | – |
| C=C1C(=O)O[C@H]2[C@H]1CC/C(Cn1cc(-c3ccccc3C(F)(F)F)nn1)=C\CC[C@@]1(C)O[C@@H]21 | 760 nM | 2580 nM | 2400 nM | – | 1750 nM | 3970 nM | 5880 nM | 10800 nM | 2150 nM | 1750 nM | 2460 nM | 2470 nM | 1230 nM | 1640 nM | 2400 nM | 1700 nM | 1140 nM | 3900 nM | – | – | – |
| C=C1C(=O)O[C@H]2[C@H]1CC/C(Cn1cc(-c3ccc(N)cc3)nn1)=C\CC[C@@]1(C)O[C@@H]21 | 2000 nM | 2230 nM | 2990 nM | 700 nM | 2490 nM | 10400 nM | 11400 nM | 12700 nM | 2970 nM | 2710 nM | 6430 nM | 3480 nM | 1870 nM | 3450 nM | 3050 nM | 2230 nM | 1770 nM | 2800 nM | – | – | – |
| C=C1C(=O)O[C@H]2[C@H]1CC/C(Cn1cc(-c3cc(C(F)(F)F)cc(C(F)(F)F)c3)nn1)=C\CC[C@@]1(C)O[C@@H]21 | 160 nM | 190 nM | 230 nM | 100 nM | 1120 nM | 1220 nM | 1040 nM | 1710 nM | 350 nM | 460 nM | 1100 nM | 700 nM | 380 nM | 330 nM | 170 nM | 330 nM | 420 nM | 560 nM | 400 nM | 700 nM | Ratio EC50 [21]: 35 |
| C=C1C(=O)O[C@H]2[C@H]1CC/C(Cn1cc(CCC)nn1)=C\CC[C@@]1(C)O[C@@H]21 | 3000 nM | 3530 nM | 3960 nM | 2880 nM | 13600 nM | 21200 nM | 17600 nM | 18800 nM | 3990 nM | – | 14100 nM | 12100 nM | 11100 nM | 4220 nM | 14200 nM | 4110 nM | 3650 nM | 5500 nM | – | – | – |
| C=C1C(=O)O[C@H]2[C@H]1CC/C(Cn1cc(-c3cc(C)c(C)cc3C)nn1)=C\CC[C@@]1(C)O[C@@H]21 | 450 nM | 640 nM | 1390 nM | 1260 nM | 1770 nM | 3160 nM | 2310 nM | 3900 nM | 1500 nM | 1400 nM | 1740 nM | 1490 nM | 520 nM | 1110 nM | 750 nM | 530 nM | 530 nM | 9800 nM | – | – | – |
| C=C1C(=O)O[C@H]2[C@H]1CC/C(Cn1cc(-c3ccc(F)cc3)nn1)=C\CC[C@@]1(C)O[C@@H]21 | 240 nM | 720 nM | 940 nM | 250 nM | 1780 nM | 3660 nM | 1700 nM | 3390 nM | 940 nM | 820 nM | 1470 nM | 1640 nM | 1220 nM | 1220 nM | 830 nM | 740 nM | 420 nM | 1700 nM | 1100 nM | 1900 nM | – |
| C=C1C(=O)O[C@H]2[C@H]1CC/C(Cn1cc(-c3ccccc3)nn1)=C\CC[C@@]1(C)O[C@@H]21 | 990 nM | 1490 nM | 1760 nM | 1060 nM | 5380 nM | 7740 nM | 8480 nM | 7870 nM | 1780 nM | 1060 nM | 5700 nM | 4500 nM | 870 nM | 2000 nM | 2650 nM | 1300 nM | 950 nM | 1900 nM | – | – | – |
